In ChEMBL document CHEMBL1151799, “Trace amine-associated receptor 1 (TAAR1) is activated by amiodarone metabolites” (Bioorg Med Chem Lett, 2008):
Calls of active or inactive are those of the source. No cut-off for these calls is given here.

These molecules were tested against Trace amine-associated receptor 1 (Rattus norvegicus) (UniProt Q923Y9) (assay: Agonist activity at rat TAAR1 expressed in HEK293 cells assessed as intracellular cAMP level at <=10 uM after 1 hr).
Assay type: functional, cell-based
Summary of the method: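 HEK293 cells stably transfected with rTAAR1 (empty pcDNA3 vector cells as control) were harvested in Krebs-Ringer-Hepes buffer (KRH), then incubated in KRH with 133 µM IBMX plus test compound, forskolin (10 µM) or vehicle (DMSO) for 1 h at 37 °C. Intracellular cAMP was read. Tested at 10 µM or below. At least three separate experiments, each in triplicate.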

Chain of Trace amine-associated receptor 1 (Rattus norvegicus) (Q923Y9 whole entry): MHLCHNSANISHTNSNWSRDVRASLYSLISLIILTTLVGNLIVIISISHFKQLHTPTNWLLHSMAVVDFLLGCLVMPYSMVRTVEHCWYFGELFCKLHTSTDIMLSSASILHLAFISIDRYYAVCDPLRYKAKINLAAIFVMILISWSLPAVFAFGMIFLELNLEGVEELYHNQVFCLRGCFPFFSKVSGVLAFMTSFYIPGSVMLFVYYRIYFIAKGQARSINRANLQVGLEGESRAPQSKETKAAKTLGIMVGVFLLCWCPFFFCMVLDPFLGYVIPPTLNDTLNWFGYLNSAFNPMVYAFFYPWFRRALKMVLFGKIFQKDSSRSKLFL

Activity	SMILES
Active	CCCCc1oc2ccccc2c1C(=O)c1ccc(OCCNCC)cc1
Active	CCCCc1oc2ccccc2c1C(=O)c1ccc(OCCN)cc1
Active	CCCCc1oc2ccccc2c1C(=O)c1ccc(OCCN)c(I)c1

SMILES	Activity
CCCCc1oc2ccccc2c1C(=O)c1cc(I)c(OCCN)c(I)c1	Active

These molecules were tested against Trace amine-associated receptor 1 (Rattus norvegicus, UniProt Q923Y9) (assay: Agonist activity at rat TAAR1 expressed in HEK293 cells assessed as intracellular cAMP level).
Chain of Trace amine-associated receptor 1 (Q923Y9 whole entry): as above
Assay type: functional, cell-based
Summary of the method: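 HEK293 cells stably transfected with rat TAAR1, with empty pcDNA3 vector cells as control, were harvested in Krebs-Ringer-Hepes buffer. They were incubated in the same buffer with 133 µM IBMX plus test compound, 10 µM forskolin or DMSO vehicle for 1 h at 37 °C. Results are mean ± SEM of at least three separate experiments, each run in triplicate.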

SMILES	EC50
CCCCc1oc2ccccc2c1C(=O)c1cc(I)c(OCCN)c(I)c1	1 µM

What follows are molecules tested against Trace amine-associated receptor 1 (Rattus norvegicus) (UniProt Q923Y9) (assay: Antagonist activity at rat TAAR1 expressed in HEK293 cells assessed as intracellular cAMP level at 10 uM after 1 hr).
Assay type: functional, cell-based
Summary of the method: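 Stably rTAAR1-transfected HEK293 cells were harvested in Krebs-Ringer-Hepes buffer and incubated in it with 133 µM IBMX, 1 h at 37 °C. Test compound at 10 µM was given in competition with the agonist T1AM at 33 nM. Intracellular cAMP was read. At least three separate experiments, each in triplicate.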

Activity	SMILES
inactive	CCCCc1oc2ccccc2c1C(=O)c1ccc(OCCN(CC)CC)c(I)c1
inactive	CCCCc1oc2ccccc2c1C(=O)c1ccc(OCCNCC)c(I)c1
inactive	CCCCc1oc2ccccc2c1C(=O)c1ccc(OCCN(CC)CC)cc1
inactive	CCCCc1oc2ccccc2c1C(=O)c1cc(I)c(OCCNCC)c(I)c1
